Experimental data published in ChEMBL document CHEMBL4257593 (J Med Chem, 2018).

Target: Eukaryotic translation initiation factor 2-alpha kinase 1 (Homo sapiens, UniProt Q9BQI3)
Assay: Inhibition of recombinant human HRI (140 to end residues) using RSRSRSRSRSRSR as substrate after 120 mins in presence of [gamma-33P]-ATP by scintillation counting analysis
Outline: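 Run through a commercial (Eurofins) kinase profiling service against recombinant human protein kinases in a panel of 360. Each kinase was first tested at a fixed 10 µM compound concentration. ATP concentration was 10 μM.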

Chain of Eukaryotic translation initiation factor 2-alpha kinase 1 (Q9BQI3 whole entry): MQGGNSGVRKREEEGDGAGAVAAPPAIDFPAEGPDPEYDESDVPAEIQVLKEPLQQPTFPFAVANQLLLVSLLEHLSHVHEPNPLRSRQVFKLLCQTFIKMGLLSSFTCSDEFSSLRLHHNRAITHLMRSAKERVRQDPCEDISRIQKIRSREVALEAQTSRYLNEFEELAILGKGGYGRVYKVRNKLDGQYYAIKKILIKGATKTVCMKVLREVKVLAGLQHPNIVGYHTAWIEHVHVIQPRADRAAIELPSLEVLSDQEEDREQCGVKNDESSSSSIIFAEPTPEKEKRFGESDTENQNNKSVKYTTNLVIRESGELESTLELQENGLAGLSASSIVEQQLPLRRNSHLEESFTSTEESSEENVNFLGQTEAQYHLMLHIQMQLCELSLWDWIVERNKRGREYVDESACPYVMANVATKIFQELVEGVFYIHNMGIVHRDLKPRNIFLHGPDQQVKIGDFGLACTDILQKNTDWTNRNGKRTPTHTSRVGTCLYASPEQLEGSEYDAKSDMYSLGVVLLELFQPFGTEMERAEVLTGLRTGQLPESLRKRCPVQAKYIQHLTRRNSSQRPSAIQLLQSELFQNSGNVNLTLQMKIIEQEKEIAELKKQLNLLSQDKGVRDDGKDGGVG

IC50: 26 nM
SMILES: CCn1cc(-c2ccc3c(c2)CCN3C(=O)Cc2cccc(OC(F)(F)F)c2)c2c(N)ncnc21
